Results taken from ChEMBL document CHEMBL4406880, “Design, synthesis, and bioactivity of dihydropyrimidine derivatives as kinesin spindle protein inhibitors” (Bioorg Med Chem, 2019).

Tests used:
Format in all cases: functional
[1] = test system: MOLT-4; experiment: Growth inhibition of human MOLT4 cells assessed as cell viability at 0.001 uM incubated for 48 hrs by sulforhodamine B assay relative to control; conditions: MOLT-4, 48 h, read-out: Activity
[2] = test system: ACHN; experiment: Growth inhibition of human ACHN cells assessed as cell viability at 0.001 uM incubated for 48 hrs by sulforhodamine B assay relative to control; conditions: read-out: Activity
[3] = test system: T47D; experiment: Growth inhibition of human T47D cells assessed as cell viability at 0.001 uM incubated for 48 hrs by sulforhodamine B assay relative to control; conditions: read-out: Activity
[4] = test system: SNB-75; experiment: Induction of apoptosis in human SNB75 cells assessed as late apoptotic cells at 2 uM incubated for 24 hrs by annexin V FITC and propidium iodide based flow cytometry (reference value: 0.59 %)
[5] = test system: SN12C; experiment: Growth inhibition of human SN12C cells incubated for 48 hrs by sulforhodamine B assay
Procedure, shortened: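 NCI-60 five-dose assay, SRB end-point, same culture conditions. Compound is tested at tenfold dilutions of 0.01, 0.1, 1, 10 and 100 µM for 48 h at 37 °C, with DMSO/PBS vehicle controls. Percentage growth at each concentration is taken against untreated cells and a time-zero plate. GI50 is 50% net growth decrease, TGI is total growth inhibition, and LC50 is 50% loss of initial cells.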

[6] = test system: HCT-15; experiment: Growth inhibition of human HCT15 cells assessed as cell viability at 0.1 uM incubated for 48 hrs by sulforhodamine B assay; conditions: HCT-15, 48 h, read-out: Activity
[7] = test system: KM12; experiment: Growth inhibition of human KM12 cells assessed as cell viability at 0.001 uM incubated for 48 hrs by sulforhodamine B assay relative to control; conditions: KM12, 48 h, read-out: Activity
[8] = test system: NCI-H23; experiment: Growth inhibition of human NCI-H23 cells assessed as cell viability at 0.1 uM incubated for 48 hrs by sulforhodamine B assay; conditions: NCI-H23, 48 h, read-out: Activity
[9] = test system: SF-268; experiment: Growth inhibition of human SF268 cells assessed as cell viability at 0.001 uM incubated for 48 hrs by sulforhodamine B assay relative to control; conditions: SF-268, 48 h, read-out: Activity
[10] = test system: CCRF-CEM; experiment: Growth inhibition of human CCRF-CEM cells assessed as cell viability at 0.001 uM incubated for 48 hrs by sulforhodamine B assay relative to control; conditions: read-out: Activity
[11] = test system: U-251; experiment: Growth inhibition of human U251 cells assessed as cell viability at 0.001 uM incubated for 48 hrs by sulforhodamine B assay relative to control; conditions: U-251, 48 h, read-out: Activity
[12] = test system: OVCAR-4; experiment: Growth inhibition of human OVCAR4 cells assessed as cell viability at 100 uM incubated for 48 hrs by sulforhodamine B assay; conditions: OVCAR-4, 48 h, read-out: Activity
[13] = test system: HOP-92; experiment: Growth inhibition of human HOP92 cells assessed as cell viability at 0.001 uM incubated for 48 hrs by sulforhodamine B assay relative to control; conditions: HOP-92, 48 h, read-out: Activity
[14] = test system: A549; experiment: Growth inhibition of human A549/ATCC cells assessed as cell viability at 100 uM incubated for 48 hrs by sulforhodamine B assay; conditions: A549, 48 h, read-out: Activity
Procedure, shortened: (§1)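 NCI-60 five-dose mode: five tenfold dilutions (0.01, 0.1, 1, 10, 100 µM) are applied for 48 h to cells in RPMI 1640 with 5% FBS at 37 °C. Endpoint is TCA fixation with sulforhodamine B read at 515 nm. % growth comes from the 0 h and control absorbances. GI50 is the concentration giving a 50% reduction in net cell growth.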

[15] = test system: NCI-H460; experiment: Growth inhibition of human NCI-H460 cells incubated for 48 hrs by sulforhodamine B assay; conditions: NCI-H460, 48 h
Procedure, shortened: (§2)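 NCI-60 five-dose SRB assay in RPMI 1640 with 5% FBS, 37 °C, 5% CO2. Compound given at five tenfold dilutions, 0.01–100 µM, for 48 h. Adherent cells fixed with TCA, suspension cells with 16% final TCA. Bound SRB read at 515 nm and growth calculated against time-zero and untreated controls. GI50 taken from dose–response curves as the concentration giving a 50% decrease in net cell growth.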

[16] = test system: MCF7; experiment: Growth inhibition of human MCF7 cells assessed as cell viability at 1 uM incubated for 48 hrs by sulforhodamine B assay; conditions: MCF7, 48 h, read-out: Activity
[17] = test system: OVCAR-5; experiment: Growth inhibition of human OVCAR5 cells assessed as cell viability at 0.001 uM incubated for 48 hrs by sulforhodamine B assay relative to control; conditions: OVCAR-5, 48 h, read-out: Activity
[18] = test system: MCF7; experiment: Growth inhibition of human MCF7 cells assessed as cell viability at 100 uM incubated for 48 hrs by sulforhodamine B assay; conditions: MCF7, 48 h, read-out: Activity
[19] = test system: K562; experiment: Growth inhibition of human K562 cells incubated for 48 hrs by sulforhodamine B assay; conditions: K562, 48 h; procedure, shortened: as §2
[20] = test system: DU-145; experiment: Growth inhibition of human DU145 cells assessed as cell viability at 0.1 uM incubated for 48 hrs by sulforhodamine B assay; conditions: DU-145, 48 h, read-out: Activity
[21] = test system: HCC 2998; experiment: Growth inhibition of human HCC2998 cells incubated for 48 hrs by sulforhodamine B assay; conditions: HCC 2998, 48 h; procedure, shortened: as §1
[22] = test system: COLO 205; experiment: Growth inhibition of human COLO205 cells assessed as cell viability at 0.001 uM incubated for 48 hrs by sulforhodamine B assay relative to control; conditions: COLO 205, 48 h, read-out: Activity
[23] = test system: COLO 205; experiment: Growth inhibition of human COLO205 cells incubated for 48 hrs by sulforhodamine B assay; conditions: COLO 205, 48 h; procedure, shortened: as §1
[24] = test system: A549; experiment: Growth inhibition of human A549/ATCC cells incubated for 48 hrs by sulforhodamine B assay; conditions: A549, 48 h; procedure, shortened: as §1
[25] = read-out: LC50 (the source's name)
[26] = read-out: pLC50 (the source's name) (converted)

CC1=C(C(=O)OCc2ccccc2)C(c2ccc3c(c2)OCO3)n2c(nc3ccccc32)N1 (racemic)
viability at 0.001 µM [1]: 96%
viability at 0.001 µM [2]: 99%
viability at 0.001 µM [3]: 82%
Activity [4]: 15.12%
CC50 [5, 25]: > 100 µM
TGI ([5]; read-out: TGI): > 100 µM
CC50 [5, 26]: > 100 µM
TGI ([5]; read-out: pTGI): > 100 µM
viability at 0.1 µM [6]: 84%
viability at 0.001 µM [7]: 91%
viability at 0.1 µM [8]: 92%
viability at 0.001 µM [9]: 91%
viability at 0.001 µM [10]: 101%
viability at 0.001 µM [11]: 94%
viability at 100 µM [12]: 19%
viability at 0.001 µM [13]: 67%
viability at 100 µM [14]: 10%
GI50 ([15]; read-out: GI50): 360 nM
CC50 [15, 25]: > 100 µM
TGI ([15]; read-out: TGI): > 100 µM
GI50 ([15]; read-out: pGI50 (converted)): 363 nM
CC50 [15, 26]: > 100 µM
TGI ([15]; read-out: pTGI): > 100 µM
viability at 1 µM [16]: 14%
viability at 0.001 µM [17]: 93%
viability at 100 µM [18]: 7%
GI50 ([19]; read-out: GI50): 340 nM
CC50 [19, 25]: > 100 µM
TGI ([19]; read-out: TGI): > 100 µM
GI50 ([19]; read-out: pGI50 (converted)): 347 nM
CC50 [19, 26]: > 100 µM
TGI ([19]; read-out: pTGI): > 100 µM
viability at 0.1 µM [20]: 109%
GI50 ([21]; read-out: GI50): 11 µM
LC50 ([21]; read-out: LC50): > 100 µM
TGI ([21]; read-out: TGI): > 100 µM
GI50 ([21]; read-out: pGI50 (converted)): 11 µM
LC50 ([21]; read-out: pLC50 (converted)): > 100 µM
TGI ([21]; read-out: pTGI): > 100 µM
viability at 0.001 µM [22]: 95%
GI50 ([23]; read-out: GI50): 500 nM
LC50 ([23]; read-out: LC50): > 100 µM
TGI ([23]; read-out: TGI): > 100 µM
GI50 ([23]; read-out: pGI50 (converted)): 501 nM
LC50 ([23]; read-out: pLC50 (converted)): > 100 µM
TGI ([23]; read-out: pTGI): > 100 µM
GI50 ([24]; read-out: GI50): 680 nM
CC50 [24, 25]: > 100 µM
TGI ([24]; read-out: TGI): > 100 µM
GI50 ([24]; read-out: pGI50 (converted)): 676 nM
CC50 [24, 26]: > 100 µM
TGI ([24]; read-out: pTGI): > 100 µM
